# ChEMBL document CHEMBL1156038 (J Med Chem, 2009)
# The source made the active and inactive calls. No cut-off for these calls is given here.
# Experiments:
# Rattus norvegicus [1] = organism: Rattus norvegicus; assay: Inhibition of [3H]adenine binding to adenine 1 receptor in rat brain cortical membrane at 250 uM by liquid scintillation counting; type: cell membranes
# [2] = Displacement of [3H]adenine from adenine 1 receptor in HEK293 cells by liquid scintillation counting; type: cell-based, Homo sapiens
# HEK293 [3] = assay: Inhibition of [3H]adenine binding to adenine 1 receptor in HEK293 cells at 100 uM by liquid scintillation counting; type: cell-based; conditions: Homo sapiens
# Rattus norvegicus [4] = organism: Rattus norvegicus; assay: Inhibition of [3H]adenine binding to adenine 1 receptor in rat brain cortical membrane at 100 uM by liquid scintillation counting; type: cell membranes
# How it was run: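 Aqueous solutions were autoclaved or heated >90 °C for ≥10 min to destroy bacterial binding sites. […] Filtered on GF/B with ice-cold Tris washes, then scintillation counted. Percent inhibition ± SEM.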
# HEK293 [5] = assay: Selectivity ratio of Ki for adenine 1 receptor in HEK293 cells to Ki for adenine 1 receptor in rat brain cortical membrane; type: cell-based
# 1321-N1 [6] = assay: Agonist activity at rat adenine 1 receptor expressed in human 1321N1 cells assessed as inhibition of isoproterenol-induced [3H]cAMP formation at 250 uM by scintillation counting; type: functional, cell-based
# How it was run: (§1)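 1321N1 astrocytoma cells stably expressing rat Ade1R (retroviral pLXSN, G418 800 μg/mL), grown on 24-well plates. Cells washed and held 2 h at 37 °C in HBSS pH 7.3. Compound added together with 3 nM isoproterenol for 10 min at 37 °C, then stopped with hot EDTA/Triton lysis. cAMP measured by [3H]cAMP competition with calf adrenal binding protein and filtration, read against a 0–40 pmol standard curve. Result given as % of isoproterenol alone; n = 3.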
# 1321-N1 [7] = assay: Inhibition of [3H]adenine uptake at rat adenine 1 receptor expressed in human 1321N1 cells at 100 uM after 1 min by liquid scintillation counting; type: cell-based
# HEK293 [8] = assay: Selectivity ratio of Ki for adenine 1 receptor in rat brain cortical membrane to Ki for adenine 1 receptor in HEK293 cells; type: cell-based
# 1321-N1 [9] = assay: Agonist activity at rat adenine 1 receptor expressed in human 1321N1 cells assessed as inhibition of isoproterenol-induced [3H]cAMP formation at 500 uM by scintillation counting; type: functional, cell-based; how it was run: as §1
# Rattus norvegicus [10] = organism: Rattus norvegicus; assay: Inhibition of [3H]adenine binding to adenine 1 receptor in rat brain cortical membrane at 30 uM by liquid scintillation counting; type: cell membranes
# [11] = Agonist activity at rat adenine 1 receptor expressed in human 1321N1 cells assessed as inhibition of isoproterenol-induced [3H]cAMP formation at 250 uM by scintillation counting relative to adenine; type: functional; how it was run: as §1
# 1321-N1 [12] = assay: Antagonist activity at rat adenine 1 receptor expressed in human 1321N1 cells assessed as change in adenine IC50 for inhibition of isoproterenol-induced [3H]cAMP formation at 10 uM by scintillation counting; type: functional, cell-based
# How it was run: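 Retrovirally transduced 1321N1 astrocytoma cells stably expressing rat Ade1R, 24-well culture, washed and preincubated in Hepes-buffered HBSS pH 7.3, 2 h, 37 °C. […] Hot EDTA/Triton lysis. cAMP measured by competition with [3H]cAMP for calf adrenal binding protein, filtered, scintillation counting.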
# 1321-N1 [13] = assay: Agonist activity at rat adenine 1 receptor expressed in human 1321N1 cells assessed as inhibition of isoproterenol-induced [3H]cAMP formation at 30 uM by scintillation counting; type: functional, cell-based; how it was run: as §1
# 1321-N1 [14] = assay: Activity at rat adenine 1 receptor expressed in human 1321N1 cells assessed as complete inhibition of cAMP formation at 250 uM; type: cell-based; how it was run: as §1
# [15] = (§2) Agonist activity at rat adenine 1 receptor expressed in human 1321N1 cells assessed as inhibition of isoproterenol-induced [3H]cAMP formation by scintillation counting; type: functional, cell-based
# 1321-N1 [16] = assay: as §2; type: functional, cell-based
# [17] = Agonist activity at rat adenine 1 receptor expressed in human 1321N1 cells assessed as inhibition of isoproterenol-induced [3H]cAMP formation at 1 uM by scintillation counting; type: functional
# 1321-N1 [18] = assay: Inhibition of [3H]adenine uptake at rat adenine 1 receptor expressed in human 1321N1 cells at 1 mM after 1 min by liquid scintillation counting; type: cell-based
# [19] = Agonist activity at rat adenine 1 receptor expressed in human 1321N1 cells assessed as inhibition of isoproterenol-induced [3H]cAMP formation at 50 uM by scintillation counting relative to adenine; type: functional; how it was run: as §1
inhibition (Rattus norvegicus [4]),Compound,Ki [2],Ratio Ki (HEK293 [5]),further results
,Nc1ncnc2c1ncn2CCc1ccncc1,> 100 µM,,inhibition (Rattus norvegicus [1]): 46%; inhibition (HEK293 [3]): 44%
24%,Nc1nc(OCCc2ccccc2)nc2[nH]cnc12,,,
,Nc1ncnc2c1ncn2CCN1CCOCC1,5.49 µM,1.8,inhibition (1321-N1 [6]): Active; inhibition (1321-N1 [7]): Active
3%,CCn1cnc2c(N)nc(NCCc3ccccc3)nc21,,,
,Nc1[nH]ccc2ncnc1-2,6.68 µM,1,
,Nc1nc2[nH]cnc(N)c-2n1,0.0341 µM,0.005,Ratio Ki (HEK293 [8]): 190; inhibition (1321-N1 [9]): Active; inhibition (1321-N1 [7]): Active
,Nc1ncnc2[nH]c(Sc3ccccc3)nc12,,,inhibition (Rattus norvegicus [10]): 0%
3%,CCn1cnc2c(NCCc3ccccc3)ncnc21,,,
,Nc1ccnc2[nH]cnc12,7.89 µM,0.7,
-6%,Nc1ncnc2c1ncn2C1CCCCC1,,,
,Nc1ncnc2[nH]c(O)nc12,110 µM,4.1,
,Nc1ncnc2c1ncn2CCN1CCNCC1,> 100 µM,,inhibition (Rattus norvegicus [1]): 28%; inhibition (HEK293 [3]): 0%
5%,CCn1cnc2c(NC3CCCC3)ncnc21,,,
-1%,CCOc1ncnc2c1ncn2C1CCCCC1,,,
,CC(=O)Nc1ncnc2[nH]cnc12,0.515 µM,0.18,Ratio Ki (HEK293 [8]): 5.5; Efficacy [11]: 77%; Activity (1321-N1 [12]): inactive; inhibition (1321-N1 [7]): Active
,Nc1ncnc2[nH]c(N3CCCC3)nc12,> 100 µM,> 2.4,inhibition (HEK293 [3]): 18%
,CN(C)c1nc2c(N)ncnc2[nH]1,34.1 µM,14.8,"inhibition at 250 µM ([11]; Rattus norvegicus, 1321-N1): 137%; inhibition (1321-N1 [7]): Active"
,CCNc1ncnc2[nH]cnc12,100 µM,6,inhibition (HEK293 [3]): 59%
,Nc1ncnc2c1ncn2CCc1ccccc1,100 µM,2,inhibition (HEK293 [3]): 57%

inhibition (Rattus norvegicus [4]),Compound,Ki [2],Ratio Ki (HEK293 [5]),further results
4%,CCn1cnc2c(OCCc3ccccc3)ncnc21,,,
39%,Nc1ncnc2c1N=CC2,,,
23%,Nc1ncnc2[nH]c(-c3cccc(C(F)(F)F)c3)nc12,,,
0%,Nc1nc(C#Cc2ccccc2)nc2c1ncn2[C@@H]1O[C@H](CO)[C@@H](O)[C@H]1O,,,
49%,NCCCNc1ncnc2[nH]cnc12,,,
1%,Nc1nc(Cl)nc2c1ncn2[C@@H]1O[C@H](CO)[C@@H](O)[C@H]1O,,,
4%,CCCCOc1nc(N)c2ncn(CC)c2n1,,,
15%,Nc1ncnc2c1ncn2Cc1ccccc1,,,
,Nc1ncnc2c1ncn2CCc1ccccn1,100 µM,> 22,inhibition (HEK293 [3]): 58%
,Nc1ncnc2[nH]c(N3CCCCC3)nc12,31.7 µM,8.1,inhibition (1321-N1 [13]): Active; inhibition (1321-N1 [14]): Active; inhibition (1321-N1 [7]): Active
,Nc1ncnc2c1ncn2CCc1cccnc1,> 100 µM,1.3,inhibition (HEK293 [3]): 41%
9%,Nc1nc(Cl)nc2c1ncn2[C@H]1C[C@H](O)[C@@H](CO)O1,,,
,Nc1ncnc2c1ncn2CC(N)C(=O)O (racemic),6.23 µM,0.58,
,NNc1ncnc2[nH]cnc12,17.5 µM,13,
21%,Nc1ncnc2[nH]ccc12,,,
,Nc1[nH]cnc2ncnc1-2 [ADENINE],0.0471 µM,,IC50 [15]: 0.00829 µM; Activity (1321-N1 [16]): Dose-dependent effect; inhibition at 1 µM [17]: 35%; inhibition (1321-N1 [18]): Active
5%,CCCCC#Cc1nc(N)c2ncn([C@@H]3O[C@H](CO)[C@@H](O)[C@H]3O)c2n1,,,
16%,Nc1ncnc2[nH]c(-c3ccccc3)nc12,,,
,CSc1nc2c(N)ncnc2[nH]1,,,inhibition (Rattus norvegicus [10]): 10%

inhibition (Rattus norvegicus [4]),Compound,Ki [2],Ratio Ki (HEK293 [5]),further results
11%,Nc1ncnc2ncn(Cc3ccccc3)c12,,,
,Nc1ncnc2c1ncn2CCC(=O)O,18.5 µM,0.9,
,Nc1ncnc2[nH]c(N3CCNCC3)nc12,27.4 µM,8.4,Efficacy [11]: 52%; Activity (1321-N1 [12]): inactive; inhibition (1321-N1 [7]): Active
0%,O=c1[nH]cnc2cc[nH]c12,,,
,CCCSc1nc2c(N)ncnc2[nH]1,,,inhibition (Rattus norvegicus [10]): 0%
,Nc1ncnc2[nH]c(C#Cc3ccccc3)nc12,,,inhibition (Rattus norvegicus [10]): 19%
,Nc1[nH]cnc2nc(NCc3ccccc3)nc1-2,32.9 µM,4.9,
58%,NCCNc1ncnc2[nH]cnc12,,,
,ONc1ncnc2[nH]cnc12,9.53 µM,19,Efficacy [19]: 51%; inhibition (1321-N1 [7]): Active
,OCCNc1ncnc2[nH]cnc12,100 µM,4,inhibition (HEK293 [3]): 58%
46%,CC(C)(C)OC(=O)NCCCNc1ncnc2[nH]cnc12,,,
,Nc1ncnc2c1ncn2[C@H]1C[C@H](O)[C@@H](CO)O1 [DEOXYADENOSINE],> 100 µM,> 9,inhibition (HEK293 [3]): 29%
12%,CCCCC(CC)n1cnc2c(N)ncnc21 (stereo not drawn),,,
21%,CC(C)(C)OC(=O)NCCNc1ncnc2[nH]cnc12,,,
,CCSc1nc2c(N)ncnc2[nH]1,,,inhibition (Rattus norvegicus [10]): 0%
1%,CCn1cnc2c(N)nc(Cl)nc21,,,
,Nc1ncnc2[nH]c(/C=C/c3ccccc3)nc12,12.2 µM,0.67,
-5%,Nc1nc(OCCC2CCCCC2)nc2[nH]cnc12,,,
7%,CCn1cnc2c(N)nc(OCCc3ccccc3)nc21,,,
